Measurements as given in ChEMBL document CHEMBL3351658, “Exploring human parainfluenza virus type-1 hemagglutinin-neuraminidase as a target for inhibitor discovery” (J Med Chem, 2014).

What was measured:
[1] = test system: LLC-MK2; experiment: (§1) Cytotoxicity against rhesus monkey LLC-MK2 cells assessed as cell viability at 250 uM after 48 hrs by MTT assay; assay type: cell-based, Macaca mulatta; settings: llc-mk2, 48 h, 250 µM
Outline: (§2)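 LLC-MK2 cells were kept in EMEM with 1% glutamine (200 mM) and 2% FBS at 37 °C under 5% CO2. They were exposed in triplicate to 250 µM of each compound for 48 h. Viability was read by MTT or AlamarBlue assay.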

[2] = Inhibition of hemagglutinin activity of human parainfluenza virus 1 C35 hemagglutinin-neuraminidase incubated for 20 mins in presence of chicken red blood cells; set-up: species or system Human respirovirus 1
Outline: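 HI used hPIV-1 strain C-35 grown in LLC-MK2 cells, with clarified supernatant ultrafiltered ≥10-fold. Compounds were diluted in PBS, mixed with virus (1 HAU final) and held 20 min at room temperature. Ice-cold 0.5% chicken RBC were added on ice, then 1 h 30 min at 4 °C. Run in duplicate, maximum 250 µM. IC50 is the concentration matching agglutination of a 0.5 HAU virus-only well.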

[3] = test system: LLC-MK2; experiment: (§3) Cytotoxicity against rhesus monkey LLC-MK2 cells assessed as cell viability at 250 uM after 48 hrs by alamar blue assay; assay type: cell-based, Macaca mulatta; settings: llc-mk2, 48 h, 250 µM; outline: as §2
[4] = as §1; assay type: cell-based, Macaca mulatta; settings: LLC-MK2 cells, read-out: Activity; outline: as §2
[5] = as §3; assay type: cell-based, Macaca mulatta; settings: LLC-MK2 cells, read-out: Activity; outline: as §2

SMILES	Activity [1]	IC50 [2] [nM]	Activity [3]	viability at 48 h, 250 µM [4] [%]	viability at 48 h, 250 µM [5] [%]
CC(=O)N[C@H]1[C@H]([C@H](O)[C@H](O)CO)OC(C(=O)[O-])=C[C@@H]1N.[Na+]	Non-toxic	> 250000	Non-toxic		
CC(C)C(=O)N[C@H]1[C@H]([C@H](O)[C@H](O)CO)OC(C(=O)[O-])=C[C@@H]1N=[N+]=[N-].[Na+]	Non-toxic	80	Non-toxic		
CC(C)C(=O)N[C@H]1[C@H]([C@H](O)[C@H](O)CO)OC(C(=O)[O-])=C[C@@H]1NC(=N)N.[Na+]	Non-toxic	> 250000	Non-toxic		
[N-]=[N+]=N[C@H]1C=C(C(=O)[O-])O[C@@H]([C@H](O)[C@H](O)CO)[C@@H]1NC(=O)C1CCC1.[Na+]	Non-toxic	930	Non-toxic		
CC(=O)N[C@H]1[C@H]([C@H](O)[C@H](O)CO)OC(C(=O)[O-])=C[C@@H]1O.[Na+]	Non-toxic	15900	Non-toxic		
CC(C)C(=O)N[C@H]1[C@H]([C@H](O)[C@H](O)CO)OC(C(=O)O)=C[C@@H]1O		490		93	93
CCC(C)C(=O)N[C@H]1[C@H]([C@H](O)[C@H](O)CO)OC(C(=O)[O-])=C[C@@H]1N=[N+]=[N-].[Na+] (some centres not stated)	Non-toxic	320	Non-toxic		
CC(O)C(=O)N[C@H]1[C@H]([C@H](O)[C@H](O)CO)OC(C(=O)[O-])=C[C@@H]1N=[N+]=[N-].[Na+] (some centres not stated)	Non-toxic	40000	Non-toxic		
CC(C)C(=O)N[C@H]1[C@H]([C@H](O)[C@H](O)CO)OC(C(=O)[O-])=C[C@@H]1N.[Na+]	Non-toxic	7290	Non-toxic		
CC(=O)N[C@H]1[C@H]([C@H](O)[C@H](O)CO)OC(C(=O)[O-])=C[C@@H]1N=[N+]=[N-].[Na+]	Non-toxic	3500	Non-toxic		
CC(=O)N[C@H]1[C@H]([C@H](O)[C@H](O)CO)OC(C(=O)[O-])=C[C@@H]1NC(=N)N.[Na+]	Non-toxic	> 250000	Non-toxic		
C/C=C(\C)C(=O)N[C@H]1[C@H]([C@H](O)[C@H](O)CO)OC(C(=O)[O-])=C[C@@H]1N=[N+]=[N-].[Na+]	Non-toxic	3000	Non-toxic		
[N-]=[N+]=N[C@H]1C=C(C(=O)[O-])O[C@@H]([C@H](O)[C@H](O)CO)[C@@H]1NC(=O)C1CC1.[Na+]	Non-toxic	320	Non-toxic		
CC(CO)C(=O)N[C@H]1[C@H]([C@H](O)[C@H](O)CO)OC(C(=O)[O-])=C[C@@H]1N=[N+]=[N-].[Na+] (some centres not stated)	Non-toxic	3000	Non-toxic		
